The record followed here is ChEMBL document CHEMBL1926542, “Synthesis and in vitro antiproliferative evaluation of pyrimido[5,4-c]quinoline-4-(3H)-one derivatives” (Eur J Med Chem, 2012).

Molecules are shown by their SMILES.

What all share (assay type): functional, cell-based
One test concerns MDA-MB-453. Briefly: Antiproliferative activity against human MDA-MB-453 cells after 72 hrs by MTT assay. As to conditions: MDA-MB-453, 72 h. An outline of the steps: (§1)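 Cells in 10% fetal calf serum, RPMI 1640 for all lines except MCF-7 (DMEM). Log-phase cells seeded at 2×10⁴ cells/ml, 37 °C, 5% CO₂. Compounds added after 24 h, then 72 h at 37 °C. MTT (5 mg/ml saline stock) for 3 h, formazan dissolved in DMSO, A570 read (ref 655 nm). IC₅₀ from dose-response curves. Mean of three independent experiments.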
For orientation: Formazan colour is commonly taken as a measure of viable cells.

A further test relates to MGC-803. Description: Antiproliferative activity against human MGC803 cells after 72 hrs by MTT assay. The note with it: MGC-803, 72 h. An outline of the steps: as §1
The nature of test [1]: Antiproliferative activity against human GLC82 cells after 72 hrs by MTT assay. The note with it: GLC82, 72 h. The gist of the method: as §1
The next test deals with KB. Description: Antiproliferative activity against human KB cells after 72 hrs by MTT assay. The gist of the method:
as §1

Test [2] can be described thus: Antiproliferative activity against human CNE2 cells after 72 hrs by MTT assay. The note with it: CNE-2, 72 h. An outline of the steps: as §1
Another test has as its system MCF7. Briefly: Antiproliferative activity against human MCF7 cells after 72 hrs by MTT assay. As to conditions: MCF7, 72 h. An outline of the steps:
as §1

For `CCCCn1cnc2c(c(C)nc3ccccc32)c1=O`, the IC50 (in the test on MDA-MB-453; with MGC-803; in test [1]; with KB; in test [2]; with MCF7) was more than 50 µM in each case.
With `CCCn1cnc2c(c(C)nc3ccccc32)c1=O`, the 50% inhibitory concentration (IC50) (with MDA-MB-453; in the test with MGC-803; in test [1]; in the test with KB; in test [2]; in the test with MCF7) was more than 50 µM in each case.
As to `Cc1nc2ccccc2c2ncn(C(C)C)c(=O)c12`, the IC50 (in the test with MDA-MB-453; in the test on MGC-803; in test [1]; in the test with KB; in test [2]; in the test with MCF7) was more than 50 µM throughout.
Take `Cc1nc2ccccc2c2ncn(N)c(=O)c12`: the 50% inhibitory concentration (IC50) (in the test with MDA-MB-453; in the test with MGC-803; in test [1]; in the test on KB; in test [2]; in the test on MCF7) was more than 50 µM each time.
Consider `Cc1nc2ccccc2c2ncn(CCO)c(=O)c12`, for which the IC50 (in the test with MDA-MB-453; in the test on MGC-803; in test [1]; with KB; in test [2]; in the test on MCF7) was more than 50 µM throughout.
Consider `Cc1nc2ccccc2c2ncn(CCN)c(=O)c12`, for which the concentration for half-maximal inhibition (IC50) (in general, the concentration that inhibits the measured activity by half) is 45.7 µM in the test on MDA-MB-453; 39.9 µM with MGC-803; more than 50 µM in test [1]; 39.8 µM in the test with KB; more than 50 µM in test [2]; 43.5 µM in the test on MCF7.
Turning to `Cc1nc2ccccc2c2ncn(CCc3ccccc3)c(=O)c12`, the IC50 was 49.5 µM in the test with MDA-MB-453; more than 50 µM with MGC-803; 35.2 µM in test [1]; more than 50 µM with KB; more than 50 µM in test [2]; more than 50 µM with MCF7.
For `Cc1nc2ccccc2c2ncn(Cc3ccccc3)c(=O)c12`, the IC50 is more than 50 µM in the test with MDA-MB-453; more than 50 µM with MGC-803; more than 50 µM in test [1]; more than 50 µM in the test with KB; 26.5 µM in test [2]; more than 50 µM in the test with MCF7.
In the case of `CCn1cnc2c(c(C)nc3ccccc32)c1=O`, the IC50 (in the test with MDA-MB-453; in the test with MGC-803; in test [1]; in the test on KB; in test [2]; with MCF7) was more than 50 µM in each case.
For `CCC(C)n1cnc2c(c(C)nc3ccccc32)c1=O` (stereo not given), the IC50 (in the test with MDA-MB-453; in the test with MGC-803; in test [1]; in the test on KB; in test [2]; in the test with MCF7) was more than 50 µM in each case.
As for `Cc1nc2ccccc2c2ncn(CC(C)C)c(=O)c12`, the IC50 (in the test on MDA-MB-453; with MGC-803; in test [1]; in the test on KB; in test [2]; in the test on MCF7) was more than 50 µM throughout.
Regarding `Cc1nc2ccccc2c2nc(Oc3cccc4ccccc34)n(-c3ccc(Cl)cc3)c(=O)c12`, the IC50 in the test on MDA-MB-453 was more than 50 µM; in the test on MGC-803 it was 18.5 µM; in test [1], 42.1 µM; in the test with KB, 33.9 µM; in test [2] it was 47 µM; with MCF7, 37.9 µM.
Turning to `COc1ccccc1Oc1nc2c(c(C)nc3ccccc32)c(=O)n1-c1ccc(Cl)cc1`, the IC50 with MDA-MB-453 is 49.7 µM; in the test with MGC-803, more than 50 µM; in test [1], more than 50 µM; with KB, 39.2 µM; in test [2], more than 50 µM; in the test on MCF7 it was 34 µM.
Regarding `Cc1nc2ccccc2c2nc(Oc3ccc(Br)cc3)n(-c3ccc(Cl)cc3)c(=O)c12`, the half-maximal inhibitory concentration (IC50) with MDA-MB-453 was 26.6 µM; with MGC-803, 15.3 µM; in test [1] it was more than 50 µM; in the test with KB, 29.5 µM; in test [2], 28.7 µM; in the test with MCF7, 35.7 µM.
Turning to `Cc1nc2ccccc2c2nc(Oc3ccc4c(c3)OCO4)n(-c3ccc(Cl)cc3)c(=O)c12`, the IC50 in the test with MDA-MB-453 was more than 50 µM; in the test on MGC-803 it was more than 50 µM; in test [1], more than 50 µM; in the test on KB it was 30.9 µM; in test [2] it was 47.7 µM; in the test on MCF7 it was more than 50 µM.
`Cc1nc2ccccc2c2nc(Oc3ccc([N+](=O)[O-])cc3Cl)n(-c3ccc(Cl)cc3)c(=O)c12`: the IC50 with MDA-MB-453 worked out at 18.2 µM; in the test on MGC-803, 4.8 µM; in test [1] it was 7.88 µM; in the test with KB, 4.9 µM; in test [2], 13.8 µM; in the test on MCF7 it was 10.1 µM.
`Cc1cc(Oc2nc3c(c(C)nc4ccccc43)c(=O)n2-c2ccc(F)cc2)ccc1Cl`: the IC50 was more than 50 µM with MDA-MB-453; 41.4 µM in the test with MGC-803; more than 50 µM in test [1]; more than 50 µM with KB; more than 50 µM in test [2]; more than 50 µM with MCF7.
For the compound `Cc1nc2ccccc2c2nc(Oc3ccccc3Cl)n(-c3ccc(F)cc3)c(=O)c12`, the IC50 (with MDA-MB-453; in the test with MGC-803; in test [1]; with KB; in test [2]; in the test with MCF7) was more than 50 µM throughout.
Consider `COc1ccccc1Oc1nc2c(c(C)nc3ccccc32)c(=O)n1-c1ccccc1`, for which the IC50 in the test on MDA-MB-453 was more than 50 µM; in the test on MGC-803, more than 50 µM; in test [1], more than 50 µM; in the test on KB, more than 50 µM; in test [2], more than 50 µM; in the test on MCF7 it was 35.5 µM.
For `Cc1nc2ccccc2c2nc(Oc3ccc(Cl)cc3Cl)n(-c3ccccc3)c(=O)c12`, the concentration for half-maximal inhibition (IC50) in the test on MDA-MB-453 is more than 50 µM; in the test on MGC-803, more than 50 µM; in test [1], more than 50 µM; in the test on KB, 22.8 µM; in test [2] it was 42.9 µM; in the test on MCF7, more than 50 µM.
On to `Cc1nc2ccccc2c2nc(NC(C)(C)C)n(-c3ccccc3)c(=O)c12`, for which the IC50 (in the test on MDA-MB-453; with MGC-803; in test [1]; with KB; in test [2]; with MCF7) was more than 50 µM throughout.
As to `Cc1nc2ccccc2c2nc(Nc3ccc(Cl)cc3)n(N)c(=O)c12`, the concentration for half-maximal inhibition (IC50) (in the test with MDA-MB-453; with MGC-803; in test [1]; in the test with KB; in test [2]; in the test on MCF7) was more than 50 µM throughout.
`Cc1nc2ccccc2c2nc(Nc3ccccc3)n(N)c(=O)c12`: the IC50 is more than 50 µM with MDA-MB-453; 14.7 µM with MGC-803; more than 50 µM in test [1]; 30.3 µM in the test with KB; more than 50 µM in test [2]; more than 50 µM in the test with MCF7.
`Cc1nc2ccccc2c2nc3n(-c4ccccc4)cnn3c(=O)c12`: the IC50 (in the test on MDA-MB-453; in the test on MGC-803; in test [1]; in the test on KB; in test [2]; in the test with MCF7) was more than 50 µM in each case.
For the compound `O=c1[nH]cc(F)c(=O)[nH]1` [FLUOROURACIL], the IC50 in the test on MDA-MB-453 is more than 50 µM; with MGC-803, 16.6 µM; in test [1] it was 15.5 µM; in the test on KB it was 9.85 µM; in test [2] it was 17.2 µM; in the test on MCF7, 9.67 µM.
